High-throughput results deposited in PubChem BioAssay by several laboratories.
DNMT1 block – DNMT1 (human) enzyme inhibition | DNMT1 molecular beacon, Hinp1I cleavage, fluorescence | inhibition (reported as % activation of signal), % at 10 µM | 360,000 tested, 0.83% active | AID 588458; in the data active = inhibition above about 50%
Pemphigus Ab inh – blocks pemphigus antibody binding to human desmoglein-3 | P32926 | DSG3-coupled beads, scFv-anti-DSG3-GFP binding, flow cytometry; active compounds read low | binding (percent of control), % at 10 µM | 310,000 tested, 0.48% active;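 active = binding more than 3 SD below its plate's average and above zero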;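 note: hits lower antibody fragment binding to DSG3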
HCV NS3 hel inh – HCV NS3 helicase inhibition; NS3 helicase DNA unwinding, Cy5 molecular beacon fluorescence; inhibition, % at 10.9 µM; 290,000 tested, 0.56% active; AID 1800;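 active = inhibition above the mean of all tested compounds plus 3 SD, set per campaign, cut at about 35% in these data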;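 note: 0% = DMSO wells and 100% = thioflavine S control wells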
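test system = hepatitis C virus NS3 helicase domain fragment enzyme | reagent = annealed dual-labelled DNA beacon duplex, ATP-started | times = 1 h at 25 °C | detection = Cy5 fluorescence, 0 and 60 min reads | read-out basis = percent inhibition from t60/t0 fluorescence ratio | control set = DMSO and thioflavine S | replication = one well per compound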
MBD2 inh – inhibitors of human MBD2 binding to methylated oligonucleotide | Q9UBB5 | TR-FRET | inhibition, % at 4.4 µM | 370,000 tested, 0.31% active | AID 686964; in the data active = inhibition above about 13%
UHRF1 binding – human UHRF1 methylated DNA binding inhibitors; Q96T88; UHRF1 binding to methylated oligo, TR-FRET; inhibition, % at 4.4 µM; 370,000 tested, 0.75% active; AID 687016; in the data active = inhibition above about 21%;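 note: UHRF1 SRA domain binding a hemimethylated CpG hairpin DNA probe; 0% = median of test compound wells and 100% = reference inhibitor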
SUMO1-SIM PPI – modulators of human SUMO1-mediated protein-protein interactions | P63165 | SUMO1 binding to a labelled peptide, TR-FRET, 1 h | inhibition, % at 20 µM | 360,000 tested, 0.33% active | AID 602429; in the data active = inhibition above about 37%
* marks the source's active call; other numbers are inactive results; / = no result shown. Sampled rows, rich in hits. Any-hit rate of the full collection: about 2.5%.

SMILES | DNMT1 block | Pemphigus Ab inh | HCV NS3 hel inh | MBD2 inh | UHRF1 binding | SUMO1-SIM PPI
COc1ccc(CCN2C(=O)CCC2(C)c2nnnn2-c2c(C)cccc2C)cc1OC (stereo not given) | / | / | / | 7 | 22* | 4
COc1ccc(C(=O)Nc2ccc3c(c2)nc(CN2CCCC2)n3C)cc1 | -14 | 115 | -7 | 1 | 34* | 2
CC(OC(=O)c1ccc(NC(=O)CC#N)cc1)C(=O)Nc1ccc(Oc2ccccc2)cc1 (stereo not given) | -11 | / | 17 | -2 | -4 | 54*
O=C(NCc1ccccn1)c1ccc2c(=O)n3nc(Nc4ccccc4)sc3nc2c1 | 32 | 113 | 8 | 2 | 2 | 52*
CCCn1c(NC(=O)c2ccc(F)cc2)nc2ccccc21 | -5 | 115 | 6 | 3 | -4 | 24
CCOc1ccc2nc(SCc3ccc(F)cc3)sc2c1 | 7 | / | 13 | 2 | -4 | 1
CCCCSc1nnc(-c2ccc(NC(=O)CCc3ccccc3)cc2)n1C | 5 | -28* | 9 | 1 | 0 | 10
CC(=O)c1ccc(NC(=O)c2cn(-c3ccccc3)nc2-c2ccncc2)cc1 | -4 | 69* | 5 | 2 | 1 | -3
CC(C)n1c(SCC(=O)NC2CCCCC2)nnc1-c1ccco1 | 1 | 116 | 0 | -5 | 43* | -2
COC(=O)[C@]12C[C@H](CC(=O)N3CCN(C(=O)c4ccco4)CC3)C(=O)N(Cc3ccccc3)C1=C[C@H](COCc1ccccc1)O[C@@H]2C | / | / | / | -2 | -1 | /
COc1cc(/C=C(\C#N)C(=O)Nc2cccc(C(=O)O)c2)ccc1OCc1ccc(Cl)cc1 | 7 | 98 | -14 | 4 | 1 | 59*
Cc1ccc(-c2ccc(/C=C3\C(=O)ON=C3c3ccccc3)o2)c([N+](=O)[O-])c1 | 54* | 91 | 14 | -2 | -1 | 34
O=C(Cc1ccccc1F)NNC(=O)c1cccs1 | -3 | 113 | / | 0 | 0 | -7
O=C(Cn1cc(COc2c(Br)cc(F)cc2Br)nn1)c1ccc(O)cc1 | 38 | 99 | / | 13 | 21* | 10
CCCCN(C(=O)c1ccc(N(C)S(=O)(=O)c2ccc(C)cc2)cc1)c1c(N)n(CCC)c(=O)[nH]c1=O | -3 | / | 1 | 0 | 2 | -1
COc1ccccc1CNC(=O)Cc1ccc(Br)cc1 | 6 | 118 | -3 | 2 | 0 | 4
CC(C)[C@H](NC(=O)CCn1nnc2ccccc2c1=O)C(=O)O | 0 | 88 | 3 | -3 | 3 | 0
CC(C)(C)CC(C)(C)N=C1NS(=O)(=O)c2cc([N+](=O)[O-])ccc21 | 0 | 98 | 5 | 0 | 5 | -23
CC(C)N1CCC(C)(C(=O)Nc2cccc(Oc3ccccc3)c2)C1 (stereo not given) | 3 | / | / | -1 | 31* | 2
COc1ccc(N2CCN(Cc3cc(=O)oc4ccc(C)cc34)CC2)cc1 | 43 | 93 | -1 | 0 | -3 | -1
Cc1ccc(SCc2noc(C(=O)NC(C)C)c2C(=O)O)cc1C | -1 | 107 | 3 | 5 | 5 | 5
Cc1ccccc1NC(=O)c1c(C)[nH]c(=S)c(C#N)c1-c1ccco1 | 5 | 109 | 49* | -4 | 2 | 1
CCC(=O)Nc1cccc(-c2nnc(SCC(=O)c3ccccc3)n2C)c1 | 6 | 104 | -6 | -1 | 7 | -2
Cc1c(NC(=O)c2ccc(Cl)nc2)cccc1-c1nc2cccnc2s1 | -2 | 92 | 6 | 10 | 22* | -1
CCOC(=O)c1ccc(N2C(=O)c3n[nH]c(C)c3C2c2ccccn2)cc1 (stereo not given) | 2 | 95 | 2 | 4 | 2 | 41*
SMILES | DNMT1 block | Pemphigus Ab inh | HCV NS3 hel inh | MBD2 inh | UHRF1 binding | SUMO1-SIM PPI
C=CCn1c(C)cc(C(=O)COC(=O)CNC(=O)c2ccccc2)c1C | -1 | 72* | -7 | -2 | -1 | 1
CSc1ccc(/C=C(\C#N)C(=O)NC2CCCCC2C)cc1 (stereo not given) | 1 | 106 | -2 | -4 | 5 | -6
c1ccc2c(c1)ncn2-c1ccc(-c2ccnc3ncnn23)cc1 | -1 | 106 | -11 | 3 | 0 | -14
O=[N+]([O-])c1cc(S(=O)(=O)NC2=NCCCCC2)ccc1Cl | 2 | 90 | 2 | 2 | 2 | -20
CC(=O)Nc1ccc2c(=O)n(-c3ccccc3)sc2c1 | 4 | 48* | / | 3 | -3 | 7
CCn1nc(C)c(NC(=O)c2ccc(Cl)cc2)c1C | 2 | 99 | -6 | 13 | 27* | -4
Cc1ccc(NC(=O)CN(C)Cc2c(O)ccc3ccccc23)cc1 | / | / | -4 | -1 | -2 | /
Oc1csc(Cc2nc(-c3ccc(-c4ccccc4)cc3)cs2)n1 | 10 | 85 | 25 | -2 | 1 | 0
COc1ccc(CC(=O)Nc2cccc(C(=O)NN3C(=O)c4ccccc4C3=O)c2C)cc1 | 6 | 14* | 7 | 4 | 6 | 1
Fc1ccccc1CNc1ccc(Cl)c(Cl)c1 | -1 | 99 | 13 | 1 | 25* | 1
Cn1c(=O)cc(OCC(=O)N2CCN(c3ccc(F)cc3)CC2)c2ccccc21 | / | / | / | 2 | 2 | /
CCN(C(=O)COC(=O)c1ccccc1Cc1ccccc1)c1c(N)n(Cc2ccccc2)c(=O)[nH]c1=O | -1 | 112 | / | -2 | -2 | 2
O=C(NCc1cccnc1)c1ccc(-c2ccc(Cl)cc2)o1 | 3 | 58* | -13 | -1 | -1 | -9
COc1ccc(/C=C(/NC(=O)c2ccccc2)C(=O)N2CCCCC2)cc1OC | 4 | 123 | 2 | -1 | -1 | -3
O=C(OCc1nnc(-c2ccccc2)o1)c1cc([N+](=O)[O-])ccc1Cl | 5 | 71* | 2 | 0 | -1 | -18
O=C(O)C1Nc2c(C(=O)N3CCOCC3)cccc2C2C=CCC12 (stereo not given) | 107* | 86 | 27 | / | / | 29
Cc1c(C)n(C)c2ccc(C(=O)NCCCN3CCCCC3C)cc12 (stereo not given) | -5 | 107 | -19 | 4 | 2 | -36
C/C(=N\NC(=O)CCCCCNC(=O)c1ccccc1)c1ccccc1O | -1 | 101 | -19 | 0 | 2 | 2
CCOCCc1nnc(NC(=O)CS(=O)(=O)c2ccc(C)cc2)s1 | 2 | 103 | 15 | 2 | 0 | 7
COc1ccc(CC(=O)OCC(=O)Nc2ccc3[nH]c(=O)[nH]c3c2)cc1 | 1 | 100 | / | 3 | 2 | 15
CCC1CCCCN1CCCNC(=O)c1cn(C)c2ccc(S(=O)(=O)N(C)C3CCCCC3)cc2c1=O (stereo not given) | 3 | 98 | -68 | 6 | 23* | 2
Cc1c(Br)c(=O)oc2c(Br)c(O)c(O)cc12 | 14 | 81 | 29 | 10 | 31* | 22
COc1ccc(N=C2S/C(=C\c3ccc(N4CCOCC4)o3)C(=O)N2CCc2c[nH]c3ccccc23)cc1 | -11 | 143 | 20 | / | / | -33
